# Compound activity deposited in PubChem BioAssay by several laboratories.
# CHOP UPR activ: activators of apoptotic CHOP UPR arm, primary screen, cell-based, CHO-CHOP luciferase reporter, luminescence, uHTS; 0.34% of 330,000 active; UPR activation; percent of tunicamycin response over DMSO baseline; activation, % at 10 µM;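 active means at 10 µM dose, activation of 40% or more, normalized to positive control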
#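 Assay system: CHO cells with stable CHOP pathway luciferase reporter; Buffer or medium: F12 plus 10% serum; Times: 16-18 h cell attachment, then 6 h compound exposure, 37 °C; Signal: luciferase luminescence; Read-out basis: percent activation relative to tunicamycin control; Control set: tunicamycin high control, DMSO low control.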
# NOD2-RIPK2 inh: NOD2-RIPK2 binding disruptors in cells, primary screen, fluorescence, CHO cells, BLA complementation. CCF4 ratio. inhibition, % at 4.98 µM. AID 624267, 2012. 0.38% of 360,000 active. Receptor-interacting serine/threonine-protein kinase 2 (Homo sapiens), O43353; in the data active means inhibition above about 21%
# CHOP inhibitor: inhibitors of CHOP promoter induction, primary screen, cell-based, unfolded protein response, luciferase reporter; CHO-K1 CHOP-promoter luciferase, tunicamycin-induced, 15-18 h; inhibition, % at 10 µM; 3.8% of 220,000 active;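 active means compounds that reduced the stress-induced luciferase reporter signal by more than about 70% of percent inhibition, limit read from the data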
# TLR4 MyD88 comp: inhibitors of TLR4-MyD88 association in cells, primary screen, cell-based, HeLa CL3-4, BLA complementation, FRET ratio | 0.18% of 200,000 active | HeLa CL3-4 TLR4/MyD88 BLA complementation | Toll-like receptor 4 (Homo sapiens) + Myeloid differentiation primary response protein … | inhibition, % at 8.4 µM; in the data active means inhibition above about 25%
# Target sequence (O00206 whole entry, looked up): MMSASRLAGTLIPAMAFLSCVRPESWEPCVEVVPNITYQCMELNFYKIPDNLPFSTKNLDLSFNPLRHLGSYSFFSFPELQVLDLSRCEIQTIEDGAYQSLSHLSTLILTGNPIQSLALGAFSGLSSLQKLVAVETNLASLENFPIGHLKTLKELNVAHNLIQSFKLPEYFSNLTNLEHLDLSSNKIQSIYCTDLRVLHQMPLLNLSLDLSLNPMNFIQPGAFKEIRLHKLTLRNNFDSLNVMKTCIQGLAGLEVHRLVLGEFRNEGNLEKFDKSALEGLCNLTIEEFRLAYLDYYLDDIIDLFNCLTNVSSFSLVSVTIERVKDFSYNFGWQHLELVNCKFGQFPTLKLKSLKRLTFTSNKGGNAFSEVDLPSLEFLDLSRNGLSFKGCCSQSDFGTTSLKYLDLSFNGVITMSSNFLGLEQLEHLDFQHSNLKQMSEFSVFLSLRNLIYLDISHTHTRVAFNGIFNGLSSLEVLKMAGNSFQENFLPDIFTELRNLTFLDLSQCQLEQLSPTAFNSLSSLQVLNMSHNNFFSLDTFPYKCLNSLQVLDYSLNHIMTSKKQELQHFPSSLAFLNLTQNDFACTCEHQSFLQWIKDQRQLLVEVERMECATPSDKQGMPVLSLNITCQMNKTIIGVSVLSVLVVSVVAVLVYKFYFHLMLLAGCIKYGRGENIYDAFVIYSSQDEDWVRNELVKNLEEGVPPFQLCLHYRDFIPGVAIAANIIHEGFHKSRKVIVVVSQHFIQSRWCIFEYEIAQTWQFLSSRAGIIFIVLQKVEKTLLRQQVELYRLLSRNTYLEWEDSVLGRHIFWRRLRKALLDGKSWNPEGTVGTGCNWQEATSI
# Target sequence (Q99836 whole entry, looked up): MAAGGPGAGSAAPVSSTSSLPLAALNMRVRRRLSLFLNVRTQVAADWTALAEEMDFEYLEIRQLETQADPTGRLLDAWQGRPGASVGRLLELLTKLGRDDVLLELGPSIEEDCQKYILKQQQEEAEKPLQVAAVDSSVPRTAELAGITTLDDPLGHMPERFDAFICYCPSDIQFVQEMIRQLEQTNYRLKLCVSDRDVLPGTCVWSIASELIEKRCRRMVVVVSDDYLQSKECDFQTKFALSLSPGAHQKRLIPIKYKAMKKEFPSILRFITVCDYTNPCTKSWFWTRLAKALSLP
# TLR9-MyD88 block: inhibitors of TLR9-MyD88 association in cells, primary screen, cell-based, CHO, BLA complementation, fluorescence; CCF4 FRET ratio; inhibition, % at 4.98 µM; 0.21% of 340,000 active;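 active means inhibition above the mean over all tested compounds plus 3 SD, cut at about 21% in these data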
# XBP1 UPR activ: activators of adaptive XBP1 UPR arm, primary screen, cell-based, CHO-XBP1 luciferase reporter, luminescence, uHTS; activation, % at 20 µM; IRE1-XBP1 UPR activation; percent of tunicamycin response, DMSO as zero; 0.33% of 330,000 active; AID 463104, 2010;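 active means versus positive control, 20 µM dose yields 30% or more activation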
#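 Test system: CHO-XBP1 luciferase reporter cells | Buffer or medium: Serum-containing F12 medium, 10% FBS | Schedule: 6 h compound exposure at 37 °C, 5% CO2 | Detection: Steady-Glo luciferase glow luminescence, 10 min after reagent addition | Read-out basis: Activation, % of tunicamycin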
# A number is an active result; i = inactive; nt = no result given. Shown is part of a subset that was picked to be rich in hits.
SMILES,CHOP UPR activ,NOD2-RIPK2 inh,CHOP inhibitor,TLR4 MyD88 comp,TLR9-MyD88 block,XBP1 UPR activ
O=[N+]([O-])c1ccc(O)c(/C=N\N=C2c3ccccc3-c3ccccc32)c1,i,i,79.2,i,i,i
COC(=O)c1cc(NC(=O)Nc2cc(OC)ccc2OC)cc(C(=O)OC)c1,i,i,78,i,i,i
Cc1ccc(S(=O)(=O)N/N=C/c2cccc([N+](=O)[O-])c2)cc1,i,i,i,i,i,i
COc1ccc(C(=O)/C=C/C(=O)N(CC(=O)NC2CCCCC2)Cc2ccccc2)c(O)c1,nt,i,107.6,i,i,nt
O=C(Nc1ccccc1N1CCCCC1)c1cnccn1,i,i,80,i,i,i
COCOc1cccc(CN2CCC2(C)C(=O)Nc2ccc(C)c(O)c2)c1 (stereo not given),nt,i,nt,nt,nt,nt
C[C@H](CO)N1C[C@H](C)[C@H](CN(C)Cc2cncnc2)Oc2cc(Br)ccc2S1(=O)=O,nt,i,nt,nt,i,nt
CCOc1ccc(OCCC(=O)Nc2ccccc2C(=O)NC2CC2)cc1,nt,i,nt,nt,i,nt
NC(N)=N/N=C/c1ccc(OCc2ccccc2)c(OCc2ccccc2)c1,63,i,nt,nt,i,i
CC(C)COP(=O)(OCC(C)C)C(Nc1ccccc1)c1ccccc1 (stereo not given),i,i,i,nt,i,i
Cc1ccc2ccccc2c1C(O)c1ncc(-c2ccc(Cl)cc2)[nH]1 (stereo not given),nt,i,nt,nt,nt,nt
COc1ccc(N2CCN(C(=O)C3CCC(Cn4c(=S)[nH]c5ccccc5c4=O)CC3)CC2)cc1 (stereo not given),i,i,71,i,i,i
CC(C)CCNC(=O)CCC(=O)NNc1nc2ccccc2c2nc(-c3ccccc3)nn12,i,i,79,i,i,i
Cc1cc(NC(=O)CCN2C(=O)/C(=C\c3ccccc3Cl)SC2=S)no1,i,i,81,i,i,i
Cc1cc(C)n(-c2nc(NCCO)c3c4c(sc3n2)CCCC4)n1,i,i,i,i,i,i
Cn1c(-c2cccc(F)c2)nc2c1c(=O)[nH]c(=O)n2Cc1ccccc1,i,i,nt,nt,i,i
Cc1ccc(C2c3c(oc4ccccc4c3=O)C(=O)N2c2nncs2)cc1 (stereo not given),i,i,i,nt,i,i
COC(=O)c1c(NC(=O)COc2ccc(Cl)cc2)sc2c1CC(C)(C)NC2(C)C,i,i,nt,nt,i,43.0
CC(C)CCNc1nc2c(c(=O)n(Cc3cccc(F)c3)c(=O)n2C)n1C,i,i,70.8,i,i,i
Cc1ccc(C)c(S(=O)(=O)N/N=C/c2cccnc2)c1,i,i,72.0,i,i,i
Cc1ccc(/C=C/c2ccc(=O)n(Cc3ccc(F)cc3)n2)cc1,i,i,78.8,i,i,i
CCOC(=O)c1c2ccc(OCC(=O)N/N=C/c3ccccc3C(F)(F)F)cc2n2ccccc12,nt,nt,96.2,i,nt,nt
N#Cc1cc2cc3c(cc2nc1SCC(=O)OC1CCCCC1)OCO3,i,i,79,i,i,i
CC1(C)CC(=O)C=C(c2n[nH]nc2C2=CCCCC2)C1,nt,i,nt,nt,i,nt
O=C(CN1C(=O)c2ccccc2S1(=O)=O)NCCSC1CCCCC1,i,i,i,i,i,i
SMILES,CHOP UPR activ,NOD2-RIPK2 inh,CHOP inhibitor,TLR4 MyD88 comp,TLR9-MyD88 block,XBP1 UPR activ
COc1cc(OC)cc(-c2cc3nc(C)c(CCC(=O)NC(C)CCc4ccco4)c(C)n3n2)c1 (stereo not given),i,i,nt,i,i,i
COc1cccc(NC(=O)C(NC2CCCC2)c2ccccc2)c1 (stereo not given),i,i,82,i,i,i
COc1ccc(C(=O)c2ccc(Cl)cc2)c2ccccc12,i,i,i,i,i,i
NS(=O)(=O)c1ccc(Cc2ncc(C(F)(F)F)cc2Cl)s1,i,i,i,i,i,i
CC(C)C(=O)N1CCCC1(C)C(=O)Nc1ccccc1 (stereo not given),nt,i,nt,nt,nt,nt
COc1ccc(N2CCN(C(=O)c3ccc4c(c3)[nH]c(=S)n3c5ccccc5nc43)CC2)cc1,i,nt,73,i,nt,i
NCc1csc(Nc2ccc(C(=O)c3ccccc3)cc2)n1,nt,i,nt,nt,nt,nt
Cc1ccccc1-c1nc(S(=O)(=O)c2ccc(Cl)cc2)c(NCCN2CCOCC2)o1,i,i,90,i,i,i
CCOC(=O)[C@]12CCC=C1N(Cc1ccco1)C(=O)[C@H](CC(=O)NCCCN1CCCC1=O)C2,nt,i,nt,nt,nt,nt
CCOc1ccc(-c2cc(C(=O)NCc3cc(C(F)(F)F)cc(C(F)(F)F)c3)[nH]n2)c(C)c1,nt,i,nt,nt,nt,nt
NS(=O)(=O)c1ccc(-c2ccc(/C=C3\C(=O)Nc4ccccc43)o2)cc1,i,nt,nt,nt,nt,i
Fc1ccccc1/C=N/Nc1nc(-c2ccccn2)nc2ccccc12,168.1,nt,i,nt,nt,i
COc1cc(CC(=O)Nc2c(-c3ccccc3)[nH][nH]c2=O)cc(OC)c1,nt,i,nt,nt,nt,nt
NS(=O)(=O)c1ccc(NNC(=O)c2ccc(Br)o2)c([N+](=O)[O-])c1,i,i,nt,nt,i,i
CCOC(=O)c1ccccc1NC(=O)C1COc2ccccc2O1 (stereo not given),i,i,74,i,i,i
CCOc1ccc(-n2c(N)c(-c3nc4ccccc4n3C)c3nc4ccccc4nc32)cc1,i,i,93,i,i,i
CCOC(=O)Cn1c(=NC(=O)c2ccc([N+](=O)[O-])s2)sc2ccccc21,i,i,80.5,i,i,i
COc1cc(C(O)c2nc(-c3cccc(C(C)C)c3)cs2)ccc1F (stereo not given),nt,i,nt,nt,nt,nt
CC(NC(=O)OC(C)(C)C)C(=O)Oc1cc2oc(=O)cc(-c3ccccc3)c2cc1Cl (stereo not given),i,39,i,i,31,i
COc1ccccc1CNC(=S)Nc1ccc(F)cc1,i,i,nt,nt,i,i
CC(C)c1ccc(CNc2ccc([N+](=O)[O-])cn2)cc1,i,i,83,i,i,i
COC(=O)Cc1ccc(NC(=O)c2ccc(C(C)(C)C)cc2)cc1,i,i,72.2,i,i,i
CCCN1C(=O)/C(=C/c2c(NCCCOCC)nc3c(C)cccn3c2=O)SC1=S,nt,i,76.4,i,i,nt
COc1cc(F)ccc1-c1cc(C(=O)Nc2ccc(NC(C)=O)cc2)[nH]n1,nt,i,nt,nt,nt,nt
